In ChEMBL document CHEMBL1136861, “Identification of a series of benzoxazoles as potent 5-HT6 ligands” (Bioorg Med Chem Lett, 2009):

Each molecule was assayed against T1, 5-hydroxytryptamine receptor 6 (Homo sapiens, UniProt P50406) (assay: Antagonist activity at human cloned 5HT6 receptor expressed in human HeLa cells assessed as blockage of 5-HT-stimulated cAMP formation after 10 mins by radioimmunoassay).
Format: functional, cell-based
In short: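 HeLa cells stably transfected with human 5-HT6 receptor; antagonism read as blockade of 5-HT-stimulated cAMP formation; IC50 and Imax values determined in triplicate.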

T1 sequence (P50406 whole entry): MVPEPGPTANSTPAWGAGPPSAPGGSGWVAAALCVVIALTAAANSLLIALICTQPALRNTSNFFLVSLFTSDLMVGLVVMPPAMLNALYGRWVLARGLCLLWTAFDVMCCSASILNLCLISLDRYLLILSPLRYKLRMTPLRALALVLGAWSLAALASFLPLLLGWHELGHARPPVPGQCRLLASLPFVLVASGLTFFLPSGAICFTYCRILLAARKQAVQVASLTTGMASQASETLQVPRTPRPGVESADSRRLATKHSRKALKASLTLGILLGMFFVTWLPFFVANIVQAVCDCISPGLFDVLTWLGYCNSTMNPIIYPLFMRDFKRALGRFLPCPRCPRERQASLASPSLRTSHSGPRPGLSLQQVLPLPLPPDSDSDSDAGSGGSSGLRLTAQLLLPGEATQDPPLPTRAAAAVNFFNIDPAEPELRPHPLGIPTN

Structure (SMILES)	IC50 [µM]	Imax [%]
CCN1CCN(c2nc3c(S(=O)(=O)c4cccc5ccccc45)cccc3o2)CC1	0.248	89
O=S(=O)(c1cccc2ccccc12)c1cccc2nc(N3CCNCC3)oc12	0.077	96
O=S(=O)(c1cccc(C(F)(F)F)c1)c1cccc2oc(N3CCNCC3)nc12	0.12	96
O=S(=O)(c1cccc2ccccc12)c1cccc2oc(N3CCNCC3)nc12	0.096	97
O=S(=O)(c1cc(Cl)ccc1Cl)c1cccc2oc(N3CCNCC3)nc12	0.117	92
CN1CCN(c2nc3c(S(=O)(=O)c4cccc5ccccc45)cccc3o2)CC1	0.105	83
COc1cccc(S(=O)(=O)c2cccc3oc(N4CCNCC4)nc23)c1	0.1	92

The molecules below were run against T1, 5-hydroxytryptamine receptor 6 (assay: Displacement of [3H]LSD from human cloned 5HT6 receptor expressed in human HeLa cells).
Format: cell-based
In short: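 Human 5-HT6 receptor cloned and stably expressed in HeLa cells; competition binding with [3H]-LSD as radioligand; Ki values determined in triplicate.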

Structure (SMILES)	Ki [µM]
O=S(=O)(c1cccc2ccccc12)c1cccc2nc(N3CCNCC3)oc12	0.0071
O=S(=O)(c1ccccc1)c1cccc2oc(N3CCNCC3)nc12	0.041
O=S(=O)(c1cccc2ccccc12)c1cccc2oc(N3CCN(C4CCCC4)CC3)nc12	0.079
O=S(=O)(c1cccc2ccccc12)c1cccc2oc(N3CCN(CCCc4ccccc4)CC3)nc12	0.127
CN1CCN(c2nc3c(S(=O)(=O)c4cccc5ccccc45)cccc3o2)CC1	0.0097
